Experimental data taken from PMC6935887 (Journal of Medicinal Chemistry, 2019).

Tests used:
hCCR2 [1] = molecular target: T1, hCCR2 (Homo sapiens, UniProt P41597); experiment: [3H]-CCR2-RA-[R] displacement binding assay on U2OS-CCR2b membranes; details: for pKi ± SEM: displacement of ∼6 nM [3H]-CCR2-RA-[R] from U2OS cells stably expressing CCR2, 25 °C
T1 sequence (P41597 1-360 isoform P41597-2): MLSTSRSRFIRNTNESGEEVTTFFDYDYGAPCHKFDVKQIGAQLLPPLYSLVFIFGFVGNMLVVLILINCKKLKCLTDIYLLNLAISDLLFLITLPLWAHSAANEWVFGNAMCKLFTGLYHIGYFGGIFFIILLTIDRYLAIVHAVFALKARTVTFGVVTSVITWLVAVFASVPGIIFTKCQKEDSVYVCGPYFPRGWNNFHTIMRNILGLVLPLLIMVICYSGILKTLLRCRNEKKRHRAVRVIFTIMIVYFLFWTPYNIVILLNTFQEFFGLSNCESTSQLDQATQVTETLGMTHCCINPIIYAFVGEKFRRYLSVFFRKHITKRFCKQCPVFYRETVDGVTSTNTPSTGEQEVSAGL
Summary of the method: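 U2OS-CCR2b membranes (15–20 μg protein) were incubated with ~6 nM [3H]-CCR2-RA-[R] and at least 6 competitor concentrations. Buffer: 50 mM Tris-HCl, 5 mM MgCl2, 0.1% CHAPS, pH 7.4. Incubation 2 h at 25 °C. Rapid GF/B filtration, ten washes with ice-cold buffer (0.05% CHAPS), scintillation counting. Mean ± SEM of ≥3 experiments in duplicate.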

hCCR5 = hCCR5 (Homo sapiens, UniProt P51681); experiment: Tango β-arrestin recruitment assay in U2OS-CCR5 cells; type: cell-based; details: for Hill slope (nH): inhibition of CCL3-induced β-arrestin recruitment in U2OS-CCR5; for inhibition at 1 µM: read-out: inhibition at 1 μM (%), β-arrestin recruitment in U2OS-CCR5 by 1 μM compound, in the presence of an EC80 concentration of CCL3, negative = CCL3 stimulation
Summary of the method: (§1)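 Tango bla U2OS cells (human CCR2b or CCR5) were trypsinized and seeded at 10 000 cells/well in FreeStyle medium. Agonist mode: CCL2 or CCL3 for 16 h, 37 °C, 5% CO2. Antagonist mode: 30 min room-temperature preincubation with increasing compound (≤0.5% DMSO final), then 16 h with EC80 CCL2 (5 nM, CCR2) or CCL3 (14 nM, CCR5). LiveBLAzer-FRET B/G substrate 2 h; excitation 400 nm, 460/535 nm emission ratio.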

hCCR2 [2] = molecular target: T1, hCCR2; experiment: Tango β-arrestin recruitment assay in U2OS-CCR2 cells; type: cell-based; details: inhibition of CCL2-induced β-arrestin recruitment in U2OS-CCR2
Summary of the method: as §1

hCCR2 [3] = molecular target: T1, hCCR2; experiment: CCL2-stimulated [35S]GTPγS binding assay on U2OS-CCR2 membranes; type: biochemical; details: for decrease of basal [35S]GTPγS binding levels: 1 μM compound, in absence of CCL2, 0% = basal activity, 100% = 100 nM CCL2
Summary of the method: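 U2OS-CCR2b cells are grown in McCoy's 5A with 10% FCS, G418, hygromycin and zeocin, switching to dialyzed FCS before harvest. Membranes are prepared by scraping in PBS, homogenizing in ice-cold 50 mM Tris-HCl, 5 mM MgCl2, pH 7.4, ultracentrifuging (31 000 rpm, 20 min, 4 °C) twice, storing at −80 °C and measuring protein by BCA. Values come from nonlinear regression, ≥3 experiments in duplicate.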

[4] = CCL2 alone, [35S]GTPγS binding, U2OS-CCR2, 25 °C

Sequence of hCCR5 (P51681 whole entry): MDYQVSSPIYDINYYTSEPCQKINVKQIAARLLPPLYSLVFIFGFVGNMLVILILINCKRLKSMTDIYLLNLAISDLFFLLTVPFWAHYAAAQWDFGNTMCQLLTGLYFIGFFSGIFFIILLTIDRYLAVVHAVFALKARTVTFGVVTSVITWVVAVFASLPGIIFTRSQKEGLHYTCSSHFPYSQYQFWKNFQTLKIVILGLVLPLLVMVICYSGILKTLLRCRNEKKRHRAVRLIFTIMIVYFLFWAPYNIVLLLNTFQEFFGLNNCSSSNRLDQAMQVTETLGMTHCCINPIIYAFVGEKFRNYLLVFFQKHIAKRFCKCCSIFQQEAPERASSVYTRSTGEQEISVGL

Molecule: CCCCCc1[nH]c2nc(N)nn2c(=O)c1Cc1cccc(Cl)c1 [Compound 30, 2-Amino-6-(3-chlorobenzyl)-5-pentyl[1,2,4]triazolo[1,5-a]pyrimidin-7(4H)-one]
- pKi ± SEM (hCCR2 [1]): 8.14 ± 0.03

Molecule: CC(=O)C1=C(O)C(=O)N(c2ccc(Cl)cc2F)[C@@H]1C1CCCCC1 [CCR2-RA-[R], reference compound]
- Hill slope (nH) (hCCR5): −2.4

Molecule: CCCc1[nH]c2nc(N)nn2c(=O)c1Cc1cccc(Cl)c1 [Compound 26, 2-Amino-6-(3-chlorobenzyl)-5-propyl[1,2,4]triazolo[1,5-a]pyrimidin-7(4H)-one]
- Ki (hCCR2 [1]): ~4 nM
- inhibition at 1 µM (hCCR5): > 60%

Molecule: Cc1cccc(Cc2c(C3CC3)[nH]c3nc(N)nn3c2=O)c1 [Compound 13, 2-Amino-5-cyclopropyl-6-(3-methylbenzyl)[1,2,4]triazolo[1,5-a]pyrimidin-7(4H)-one]
- pKi ± SEM (hCCR2 [1]): 8.61 ± 0.03
- inhibition at 1 µM (hCCR5): > 60%

Molecule: Nc1nc2[nH]c(C3CC3)c(Cc3ccc(F)cc3)c(=O)n2n1 [Compound 20, 2-Amino-5-cyclopropyl-6-(4-fluorobenzyl)[1,2,4]triazolo[1,5-a]pyrimidin-7(4H)-one]
- pKi ± SEM (hCCR2 [1]): 8.39 ± 0.03

Molecule: COc1ccccc1Cc1c(C2CC2)[nH]c2nc(N)nn2c1=O [Compound 12, 2-Amino-5-cyclopropyl-6-(2-methoxybenzyl)[1,2,4]triazolo[1,5-a]pyrimidin-7(4H)-one]
- inhibition at 1 µM (hCCR5): -20%

Molecule: CC(C)c1[nH]c2nc(N)nn2c(=O)c1Cc1ccc(Cl)c(Cl)c1 [Compound 38, 2-Amino-6-(3,4-dichlorobenzyl)-5-isopropyl[1,2,4]triazolo[1,5-a]pyrimidin-7(4H)-one]
- fold increase in CCR5 potency compared to 37 (hCCR5): ~2 fold

Molecule: Cc1[nH]c2nc(N)nn2c(=O)c1Cc1cccc(Cl)c1 [Compound 24, 2-Amino-6-(3-chlorobenzyl)-5-methyl[1,2,4]triazolo[1,5-a]pyrimidin-7(4H)-one]
- inhibition at 1 µM (hCCR5): -35%

Molecule: Nc1nc2[nH]c(C3CC3)c(Cc3ccc(Cl)cc3)c(=O)n2n1 [Compound 21, 2-Amino-6-(4-chlorobenzyl)-5-cyclopropyl[1,2,4]triazolo[1,5-a]pyrimidin-7(4H)-one]
- pKi ± SEM (hCCR2 [1]): 8.74 ± 0.05

Molecule: COc1cccc(Cc2c(C3CC3)[nH]c3nc(N)nn3c2=O)c1 [Compound 17, 2-Amino-5-cyclopropyl-6-(3-methoxybenzyl)[1,2,4]triazolo[1,5-a]pyrimidin-7(4H)-one]
- pKi ± SEM (hCCR2 [1]): 7.89 ± 0.07
- inhibition at 1 µM (hCCR5): -27%

Molecule: COc1ccc(Cc2c(C3CC3)[nH]c3nc(N)nn3c2=O)cc1 [Compound 23, 2-Amino-5-cyclopropyl-6-(4-methoxybenzyl)[1,2,4]triazolo[1,5-a]pyrimidin-7(4H)-one]
- inhibition at 1 µM (hCCR5): -28%

Molecule: Cc1ccc(-c2[nH]c3nc(N)nn3c(=O)c2Cc2cccc(Cl)c2)cc1 [Compound 35, 2-Amino-6-(3-chlorobenzyl)-5-(p-tolyl)[1,2,4]triazolo[1,5-a]pyrimidin-7(4H)-one]
- fold decrease in affinity for CCR2 compared to 8 (hCCR2 [1]): 122 fold
- inhibition at 1 µM (hCCR5): -13%

Molecule: Nc1nc2[nH]c(C3CCCC3)c(Cc3cccc(Cl)c3)c(=O)n2n1 [Compound 31, 2-Amino-6-(3-chlorobenzyl)-5-cyclopentyl[1,2,4]triazolo[1,5-a]pyrimidin-7(4H)-one]
- fold increased affinity for CCR2 compared to 30 (hCCR2 [1]): 4.5 fold

Molecule: Nc1nc2[nH]c(C3CC3)c(Cc3ccccc3)c(=O)n2n1 [Compound 9, 2-Amino-6-benzyl-5-cyclopropyl[1,2,4]triazolo[1,5-a]pyrimidin-7(4H)-one]
- fold decrease in affinity for CCR2 compared to 8 (hCCR2 [1]): 5 fold

Molecule: Cc1nc2[nH]c(C3CC3)c(Cc3cccc(Cl)c3)c(=O)n2n1 [Compound 7, 6-(3-Chlorobenzyl)-5-cyclopropyl-2-methyl[1,2,4]triazolo[1,5-a]pyrimidin-7(4H)-one]
- pKi ± SEM (hCCR2 [1]): 8.46 ± 0.05

Molecule: Cc1ccc(-c2ccc3c(c2)C=C(C(=O)Nc2ccc(C[N+](C)(C)C4CCOCC4)cc2)CCC3)cc1.[Cl-] [TAK-779, reference compound]
- Hill slope (nH) (hCCR5): −1.1

Molecule: CC(C)c1[nH]c2nc(N)nn2c(=O)c1Cc1ccc(Cl)c(Br)c1 [Compound 43, 2-Amino-6-(3-bromo-4-chloro-benzyl)-5-isopropyl[1,2,4]triazolo[1,5-a]pyrimidin-7(4H)-one]
- Hill slope (nH) (hCCR5): −4.4
- Hill slope (nH) (hCCR2 [2]): −3.4
- decrease of basal [35S]GTPγS binding levels (hCCR2 [3]): 7–8%

Molecule: CC(C)c1[nH]c2nc(N)nn2c(=O)c1Cc1cc(Br)cc(Br)c1 [Compound 42, 2-Amino-6-(3,5-dibromobenzyl)-5-isopropyl[1,2,4]triazolo[1,5-a]pyrimidin 7(4H)-one]
- inhibition at 1 µM (hCCR5): ≤ 70%

Molecule: CC(C)c1[nH]c2nc(N)nn2c(=O)c1Cc1cccc(Cl)c1 [Compound 27, 2-Amino-6-(3-chlorobenzyl)-5-isopropyl[1,2,4]triazolo[1,5-a]pyrimidin-7(4H)-one]
- fold increase in CCR5 potency compared to 8 (hCCR5): 2 fold

Molecule: Cc1ccc(Cc2c(C3CC3)[nH]c3nc(N)nn3c2=O)cc1 [Compound 19, 2-Amino-5-cyclopropyl-6-(4-methylbenzyl)[1,2,4]triazolo[1,5-a]pyrimidin-7(4H)-one]
- Ki (hCCR2 [1]): 3 nM
- pKi ± SEM (hCCR2 [1]): 8.46 ± 0.03
- inhibition at 1 µM (hCCR5): -57%

Molecule: CCCCc1[nH]c2nc(N)nn2c(=O)c1Cc1cccc(Cl)c1 [Compound 28, 2-Amino-5-butyl-6-(3-chlorobenzyl)[1,2,4]triazolo[1,5-a]pyrimidin-7(4H)-one]
- Ki (hCCR2 [1]): 2 nM
- inhibition at 1 µM (hCCR5): > 60%

Molecule: CCCCCCc1[nH]c2nc(N)nn2c(=O)c1Cc1cccc(Cl)c1 [Compound 32, 2-Amino-6-(3-chlorobenzyl)-5-hexyl[1,2,4]triazolo[1,5-a]pyrimidin-7(4H)-one]
- inhibition at 1 µM (hCCR5): -63%

Molecule: Nc1nc2[nH]c(C3CC3)c(Cc3cccc(F)c3)c(=O)n2n1 [Compound 14, 2-Amino-5-cyclopropyl-6-(3-fluorobenzyl)[1,2,4]triazolo[1,5-a]pyrimidin-7(4H)-one]
- inhibition at 1 µM (hCCR5): < 45%

Molecule: CC(C)c1[nH]c2nc(N)nn2c(=O)c1Cc1cccc(Cl)c1Cl [Compound 39, 2-Amino-6-(2,3-dichlorobenzyl)-5-isopropyl[1,2,4]triazolo[1,5-a]pyrimidin-7(4H)-one]
- Hill slope (nH) (hCCR5): −3.7
- Hill slope (nH) (hCCR2 [2]): −2.5
- decrease of basal [35S]GTPγS binding levels (hCCR2 [3]): 7–8%

Molecule: Nc1nc2[nH]c(CCc3ccccc3)c(Cc3cccc(Cl)c3)c(=O)n2n1 [Compound 36, 2-Amino-6-(3-chlorobenzyl)-5-phenethyl[1,2,4]triazolo[1,5-a]pyrimidin-7(4H)-one]
- fold decrease in affinity for CCR2 compared to 8 (hCCR2 [1]): 40 fold
- inhibition at 1 µM (hCCR5): -42%

Molecule: Nc1nc2[nH]c(-c3ccccc3)c(Cc3cccc(Cl)c3)c(=O)n2n1 [Compound 34, 2-Amino-6-(3-chlorobenzyl)-5-phenyl[1,2,4]triazolo[1,5-a]pyrimidin-7(4H)-one]
- fold decrease in affinity for CCR2 compared to 8 (hCCR2 [1]): 20 fold
- inhibition at 1 µM (hCCR5): -41%

Molecule: CCL2: human recombinant chemokine, endogenous agonist of CCR2
- EC50 (hCCR2 [3]; [4]): 8 nM
- Emax ± SEM (%) (hCCR2 [3]; [4]): 107 ± 2%
- pEC50 ± SEM (hCCR2 [3]; [4]): 8.10 ± 0.06
